The values that follow come from publication PMC9532533 (Acta Pharmaceutica Sinica. B, 2022).

Usually bioavailability stands for the share of a dose that reaches the circulation, judged against a reference dose that is usually intravenous. A low value points to little systemic uptake. One may read the AUC(0-t) as exposure summed from dosing to a finite time, without extrapolation to infinity. A lower AUC(0-t) goes with low exposure. The half-life is the time needed for the level to fall by half in the phase considered.

Where only a bound is given, the exact number is not on record here.

Series [1] has as its system 32D KIT V559D/N822K cells. Briefly: Antiproliferation assay, 32D KIT V559D/N822K cells. Format: cell-based, murine. The settings on record: Mus musculus, read-out: GI50, V559D/N822K.
The subject of series [2] is 32D KIT^D816V xenografts. The series is described as follows: In vivo antitumor efficacy, 32D KIT^D816V xenograft. The settings on record: i.g., BID × 12; for mortality and body weight loss: whole period of treatment. On the set-up: species or system nude mice.
The subject of series [3] is phosphorylation of KIT^D816V and downstream STAT3 and ERK. Briefly: Western blot of KIT signaling in 32D KIT^D816V cells. The format is cell-based, murine. The following applies: 4-h treatment. In general terms: Immunoblotting shows a protein as a band on a membrane.
The subject of series [4] is 32D KIT V559D cells. The series is described as follows: Antiproliferation assay, 32D KIT V559D cells. The format is cell-based, murine. The following applies: Mus musculus, read-out: GI50, V559D.
The nature of series [5]: Pharmacokinetics in mice. Format: in vivo, male ICR (CD-1) mice. The following applies: male, ICR (CD-1), mouse, plasma; for AUC(0-t) / half-life: po, 10 mg/kg. Summed up: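 Male ICR (CD-1) mice, n = 3 per route, each given a single dose of test compound: 2 mg/kg i.v. or 10 mg/kg p.o. Plasma drug levels measured by LC/MS/MS, and key PK parameters derived from these concentration data.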

Series [6] relates to 32D cells. The series is described as follows: Antiproliferation assay, normal parent 32D cells. The following applies: Mus musculus, read-out: 32D cells (GI50, nmol/L). The format is cell-based, murine.
Series [7] has as its system 32D KIT V559D/V654A cells. The series is described as follows: Antiproliferation assay, 32D KIT V559D/V654A cells. The format is cell-based, murine. The settings on record: Mus musculus, read-out: GI50, V559D/V654A.

For `Cc1ccc(C(=O)NCc2ccsc2)cc1C#Cc1cn(C(C)C)c2ncnc(N)c12` [Compound 54], the GI50 in series [1] was 0.8 nM; in series [4], 0.09 nM; in series [6] it was greater than 1000 nmol/L; in series [7] it was 1.1 nM. Besides, the “TGI (tumor growth inhibition)” value is 45% in series [2] (20 mg/kg) and 71% in series [2] (40 mg/kg). Moreover, in series [2], the “mortality and body weight loss” value is listed as “no mortality or obvious body weight loss”. The “inhibition of phosphorylation of KIT^D816V and downstream STAT3 and ERK” value in series [3] was “potent inhibition effects”. The bioavailability in series [5] (oral, 10 mpk) is 29.9%. In series [5], this compound registered an AUC(0-t) of 1280 ng·h/mL. The same compound gave a half-life in series [5] of 2.29 h.

In the case of `COCCn1cc(C#Cc2cc(C(=O)NCc3ccsc3)ccc2C)c2c(N)ncnc21` [Compound 57], the “suppression of growth of 32D KIT^D816V xenografts” value in series [2] (high dose group 100 mg/kg) is 50%. Besides, the “mortality and body weight loss” value in series [2] is “no mortality or obvious body weight loss”. Besides, the “inhibition of phosphorylation of KIT^D816V and downstream STAT3 and ERK” value in series [3] is “potent inhibition effects”. For the same compound, in series [5], the AUC(0-t) came to 233 ng·h/mL and the half-life is 1.34 h.

Regarding `CCn1c(=O)c(-c2cc(NC(=O)Nc3ccccc3)c(F)cc2Br)cc2cnc(NC)cc21` [Ripretinib, ripretinib, reference compound], the “mortality and body weight loss” value in series [2] was “no mortality or obvious body weight loss”.
